Data: ChEMBL document CHEMBL1150404, “Synthesis, alpha 1-adrenoceptor antagonist activity, and SAR study of novel arylpiperazine derivatives of phenytoin” (Bioorg Med Chem, 2008)

Target: not listed separately
Assay: Displacement of [3H]prazosin from alpha-1-adrenoceptor in Wistar rat cerebral cortex membrane
Assay type: tissue-based
Summary of the method: (§1)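 Rat brain homogenised in ice-cold 50 mM Tris–HCl pH 7.6, centrifuged twice at 20,000g for 20 min at 0–4 °C. Membranes incubated with [3H]prazosin 0.2 nM (α1) or [3H]clonidine 2 nM (α2) and 7–8 test concentrations (10^-11–10^-4 M). Filter-bound radioactivity counted by liquid scintillation; duplicates; curve-fitted, Ki by Cheng–Prusoff.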

SMILES | Ki
COc1ccccc1N1CCN(C(C)CCN2C(=O)NC3c4ccccc4OC3C2=O)CC1 (stereo not given) | 100 pM
COc1ccccc1N1CCN(CCN2C(=O)C3Oc4ccccc4C3N(C)C2=O)CC1 (stereo not given) | 100 pM
COc1ccccc1OCCN1CCN(c2cnn(CCCCCCN3CCN(c4ccccc4OC)CC3)c(=O)c2Cl)CC1 | 50 pM
COc1ccccc1N1CCN(CCN2C(=O)C3Sc4ccccc4C3N(C)C2=O)CC1 (stereo not given) | 100 pM
COc1ccccc1N1CCN(C(C)CN2C(=O)C3Sc4ccccc4C3N(C)C2=O)CC1 (stereo not given) | 100 pM
COc1ccccc1N1CCN(C(C)CN2C(=O)C3Nc4ccccc4C3N(C)C2=O)CC1 (stereo not given) | 100 pM
COc1ccccc1N1CCN(C(C)CN2C(=O)NC3c4ccccc4OC3C2=O)CC1 (stereo not given) | 100 pM
CCOc1ccccc1OCCN1CCN(c2cnn(CCCCCN3CCN(c4ccccc4OC(C)C)CC3)c(=O)c2Cl)CC1 | 50 pM
COc1ccccc1N1CCN(CCN2C(=O)NC3c4ccccc4NC3C2=O)CC1 (stereo not given) | 100 pM
COc1ccccc1N1CCN(CCCCCn2nc(-n3ccnc3)ccc2=O)CC1 | 200 pM
CCOc1ccccc1OCCN1CCN(c2cnn(CCCCN3CCN(c4ccccc4OCC)CC3)c(=O)c2Cl)CC1 | 50 pM
CCOc1ccccc1OCCN1CCN(c2cnn(CCCN3CCN(c4ccccc4OC(C)C)CC3)c(=O)c2Cl)CC1 | 50 pM
COc1ccccc1N1CCN(CCCN2C(=O)NC3c4ccccc4NC3C2=O)CC1 (stereo not given) | 100 pM
CCOc1ccccc1N1CCN(CCCCCCn2ncc(N3CCN(CCOc4ccccc4OC)CC3)c(Cl)c2=O)CC1 | 50 pM
COc1ccccc1N1CCN(C(C)CCN2C(=O)C3Nc4ccccc4C3N(C)C2=O)CC1 (stereo not given) | 100 pM
COc1ccccc1OCCN1CCN(c2cnn(CCCCCCCN3CCN(c4ccccc4OC)CC3)c(=O)c2Cl)CC1 | 50 pM
COc1ccccc1N1CCN(CCCN2C(=O)C3Sc4ccccc4C3N(C)C2=O)CC1 (stereo not given) | 100 pM
COc1ccccc1OCCN1CCN(c2cnn(CCN3CCN(c4ccccc4OC)CC3)c(=O)c2Cl)CC1 | 50 pM
CCOc1ccccc1N1CCN(CCCCCn2ncc(N3CCN(CCOc4ccccc4OC)CC3)c(Cl)c2=O)CC1 | 50 pM
COc1ccccc1N1CCN(CCN2C(=O)NC3c4ccccc4OC3C2=O)CC1 (stereo not given) | 100 pM
COc1ccccc1N1CCN(C(C)CN2C(=O)C3Oc4ccccc4C3N(C)C2=O)CC1 (stereo not given) | 100 pM

SMILES | Ki
CCOc1ccccc1OCCN1CCN(c2cnn(CCCN3CCN(c4ccccc4OC)CC3)c(=O)c2Cl)CC1 | 50 pM
COc1ccccc1N1CCN(CCN2C(=O)C3Sc4ccccc4C3N=C2C)CC1 (stereo not given) | 500 pM
COc1ccccc1N1CCN(C(C)CCN2C(=O)C3Oc4ccccc4C3N(C)C2=O)CC1 (stereo not given) | 100 pM
COc1ccccc1N1CCN(C(C)CCN2C(=O)NC3c4ccccc4SC3C2=O)CC1 (stereo not given) | 100 pM
COc1ccccc1N1CCN(C(C)CN2C(=O)C3C(c4ccccc4N3C)N(C)C2=O)CC1 (stereo not given) | 100 pM
CCOc1ccccc1OCCN1CCN(c2cnn(CCCCN3CCN(c4ccccc4OC)CC3)c(=O)c2Cl)CC1 | 50 pM
CCOc1ccccc1OCCN1CCN(c2cnn(CCN3CCN(c4ccccc4OCC)CC3)c(=O)c2Cl)CC1 | 50 pM
CCOc1ccccc1OCCN1CCN(c2cnn(CCCCCCN3CCN(c4ccccc4OC(C)C)CC3)c(=O)c2Cl)CC1 | 50 pM
CCOc1ccccc1OCCN1CCN(c2cnn(CCCCCCN3CCN(c4ccccc4OCC)CC3)c(=O)c2Cl)CC1 | 50 pM
COc1ccccc1N1CCN(CCCN2C(=O)NC3c4ccccc4N(C)C3C2=O)CC1 (stereo not given) | 100 pM
COc1ccccc1OCCN1CCN(c2cnn(CCCN3CCN(c4ccccc4OC(C)C)CC3)c(=O)c2Cl)CC1 | 50 pM
COc1ccccc1N1CCN(C(C)CCN2C(=O)NC3c4ccccc4NC3C2=O)CC1 (stereo not given) | 100 pM
COc1ccccc1N1CCN(C(C)CN2C(=O)NC3c4ccccc4SC3C2=O)CC1 (stereo not given) | 100 pM
COc1ccccc1OCCN1CCN(c2cnn(CCCCN3CCN(c4ccccc4OC(C)C)CC3)c(=O)c2Cl)CC1 | 50 pM
COc1ccc(Cl)cc1N1CCN(CCN2C(=O)C3Nc4ccccc4C3N=C2C)CC1 (stereo not given) | 500 pM
O=c1ccc(-n2ccnc2)nn1CCCN1CCN(c2ccccc2Cl)CC1 | 200 pM
COc1ccccc1OCCN1CCN(c2cnn(CCCCCN3CCN(c4ccccc4OC(C)C)CC3)c(=O)c2Cl)CC1 | 50 pM
CCOc1ccccc1OCCN1CCN(c2cnn(CCCCCCN3CCN(c4ccccc4OC)CC3)c(=O)c2Cl)CC1 | 50 pM
COc1ccccc1OCCN1CCN(c2cnn(CCN3CCN(c4ccccc4OC(C)C)CC3)c(=O)c2Cl)CC1 | 50 pM
COc1ccccc1OCCN1CCN(c2cnn(CCCCN3CCN(c4ccccc4OC)CC3)c(=O)c2Cl)CC1 | 50 pM
COc1ccccc1N1CCN(C(C)CN2C(=O)NC3c4ccccc4N(C)C3C2=O)CC1 (stereo not given) | 100 pM

SMILES | Ki
CCOc1ccccc1OCCN1CCN(c2cnn(CCCCN3CCN(c4ccccc4OC(C)C)CC3)c(=O)c2Cl)CC1 | 50 pM
COc1ccccc1N1CCN(C(C)CCN2C(=O)NC3c4ccccc4N(C)C3C2=O)CC1 (stereo not given) | 100 pM
COc1ccccc1N1CCN(C(C)CN2C(=O)NC3c4ccccc4NC3C2=O)CC1 (stereo not given) | 100 pM
CCOc1ccccc1OCCN1CCN(c2cnn(CCCCCCCN3CCN(c4ccccc4OCC)CC3)c(=O)c2Cl)CC1 | 50 pM
COc1ccccc1OCCN1CCN(c2cnn(CCCCCCCN3CCN(c4ccccc4OC(C)C)CC3)c(=O)c2Cl)CC1 | 50 pM
COc1ccccc1N1CCN(CCCn2nc(-n3ccnc3)ccc2=O)CC1 | 200 pM
CCOc1ccccc1N1CCN(CCCCn2ncc(N3CCN(CCOc4ccccc4OC)CC3)c(Cl)c2=O)CC1 | 50 pM
COc1ccccc1N1CCN(CCN2C(=O)C3Nc4ccccc4C3N(C)C2=O)CC1 (stereo not given) | 100 pM
O=c1ccc(-n2cnc3ccccc32)nn1CCCCCCCN1CCN(c2ccccc2Cl)CC1 | 200 pM
COc1ccccc1N1CCN(CCCN2C(=O)C3Oc4ccccc4C3N(C)C2=O)CC1 (stereo not given) | 100 pM
COc1ccccc1N1CCN(CCN2C(=O)C3Nc4ccccc4C3N=C2C)CC1 (stereo not given) | 500 pM
CCOc1ccccc1N1CCN(CCn2ncc(N3CCN(CCOc4ccccc4OC)CC3)c(Cl)c2=O)CC1 | 50 pM
CCOc1ccccc1OCCN1CCN(c2cnn(CCCCCN3CCN(c4ccccc4OC)CC3)c(=O)c2Cl)CC1 | 50 pM
COc1ccccc1OCCN1CCN(c2cnn(CCCCCCN3CCN(c4ccccc4OC(C)C)CC3)c(=O)c2Cl)CC1 | 50 pM
COC(=O)CN1C(=O)N(CC(O)CN2CCN(c3ccccc3OC)CC2)C(c2ccccc2)(c2ccccc2)C1=O (stereo not given) | 198000 pM
COc1ccccc1N1CCN(CCCN2C(=O)NC3c4ccccc4SC3C2=O)CC1 (stereo not given) | 100 pM
CCOc1ccccc1OCCN1CCN(c2cnn(CCCN3CCN(c4ccccc4OCC)CC3)c(=O)c2Cl)CC1 | 50 pM
COc1ccccc1N1CCN(CCN2C(=O)C3C(c4ccccc4N3C)N(C)C2=O)CC1 (stereo not given) | 100 pM
COc1ccccc1OCCN1CCN(c2cnn(CCCN3CCN(c4ccccc4OC)CC3)c(=O)c2Cl)CC1 | 50 pM
COc1ccccc1N1CCN(CCCCCCCn2nc(-n3ccc4ccccc43)ccc2=O)CC1 | 200 pM
CCOc1ccccc1N1CCN(CCCn2ncc(N3CCN(CCOc4ccccc4OC)CC3)c(Cl)c2=O)CC1 | 50 pM

SMILES | Ki
CCOc1ccccc1OCCN1CCN(c2cnn(CCCCCCCN3CCN(c4ccccc4OC(C)C)CC3)c(=O)c2Cl)CC1 | 50 pM
CCOc1ccccc1OCCN1CCN(c2cnn(CCCCCN3CCN(c4ccccc4OCC)CC3)c(=O)c2Cl)CC1 | 50 pM
CCOc1ccccc1N1CCN(CCCCCCCn2ncc(N3CCN(CCOc4ccccc4OC)CC3)c(Cl)c2=O)CC1 | 50 pM
COc1ccccc1N1CCN(CCN2C(=O)NC3c4ccccc4N(C)C3C2=O)CC1 (stereo not given) | 100 pM
COc1ccccc1N1CCN(C(C)CCN2C(=O)C3Sc4ccccc4C3N(C)C2=O)CC1 (stereo not given) | 100 pM
COc1cc2nc(N3CCN(C(=O)c4ccco4)CC3)nc(N)c2cc1OC [PRAZOSIN] | 240 pM
COc1ccccc1N1CCN(CCCN2C(=O)NC3c4ccccc4OC3C2=O)CC1 (stereo not given) | 100 pM
COc1ccccc1N1CCN(C(C)CCN2C(=O)C3C(c4ccccc4N3C)N(C)C2=O)CC1 (stereo not given) | 100 pM
CCOc1ccccc1OCCN1CCN(c2cnn(CCCCCCCN3CCN(c4ccccc4OC)CC3)c(=O)c2Cl)CC1 | 50 pM
COc1ccccc1N1CCN(CCCCCCCn2ncc(N3CCN(CC4COc5ccccc5O4)CC3)c(Cl)c2=O)CC1 (stereo not given) | 50 pM
COC(=O)C(C)N1C(=O)N(CC(O)CN2CCN(c3ccccc3OC)CC2)C(c2ccccc2)(c2ccccc2)C1=O (stereo not given) | 104000 pM
COc1ccccc1N1CCN(CCCN2C(=O)C3Nc4ccccc4C3N(C)C2=O)CC1 (stereo not given) | 100 pM
COc1ccc(Cl)cc1N1CCN(CCN2C(=O)C3Sc4ccccc4C3N=C2C)CC1 (stereo not given) | 500 pM
CCOc1ccccc1OCCN1CCN(c2cnn(CCN3CCN(c4ccccc4OC)CC3)c(=O)c2Cl)CC1 | 50 pM
COc1ccccc1N1CCN(CCCCCCn2nc(-n3ccc4ccccc43)ccc2=O)CC1 | 200 pM
CCOc1ccccc1OCCN1CCN(c2cnn(CCN3CCN(c4ccccc4OC(C)C)CC3)c(=O)c2Cl)CC1 | 50 pM
COc1ccccc1OCCN1CCN(c2cnn(CCCCCN3CCN(c4ccccc4OC)CC3)c(=O)c2Cl)CC1 | 50 pM
COc1ccccc1N1CCN(CCN2C(=O)NC3c4ccccc4SC3C2=O)CC1 (stereo not given) | 100 pM
COc1ccccc1N1CCN(CCCN2C(=O)C3C(c4ccccc4N3C)N(C)C2=O)CC1 (stereo not given) | 100 pM

Target: not listed separately
Assay: Displacement of [3H]clonidine from alpha-2-adrenoceptor in Wistar rat cerebral cortex membrane
Assay type: tissue-based
Summary of the method: as §1

SMILES | Ki
COC(=O)CN1C(=O)N(CC(O)CN2CCN(c3ccccc3OC)CC2)C(c2ccccc2)(c2ccccc2)C1=O (stereo not given) | 800000 pM
CCOc1ccccc1N1CCN(CC(O)CN2C(=O)N(C)C(=O)C2(c2ccccc2)c2ccccc2)CC1 (stereo not given) | 535000 pM
COC(=O)C(C)N1C(=O)N(CC(O)CN2CCN(c3ccccc3OC)CC2)C(c2ccccc2)(c2ccccc2)C1=O (stereo not given) | 449000 pM

Species: Rattus norvegicus
Assay: Selectivity of Ki for alpha-2-adrenoceptor to Ki for alpha-1-adrenoceptor in Wistar rat cerebral cortex membrane
Assay type: tissue-based

SMILES | Ratio Ki
COC(=O)CN1C(=O)N(CC(O)CN2CCN(c3ccccc3OC)CC2)C(c2ccccc2)(c2ccccc2)C1=O (stereo not given) | 4.04
CCOc1ccccc1N1CCN(CC(O)CN2C(=O)N(C)C(=O)C2(c2ccccc2)c2ccccc2)CC1 (stereo not given) | 4.4
COC(=O)C(C)N1C(=O)N(CC(O)CN2CCN(c3ccccc3OC)CC2)C(c2ccccc2)(c2ccccc2)C1=O (stereo not given) | 4.32

Test system: not listed separately
Assay: Antagonist activity at alpha-1-adrenoceptor in Wistar rat thoracic aorta assessed as inhibition of phenylephrine-induced contraction
Assay type: functional, tissue-based
Summary of the method: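 Male Wistar rats (200–350 g), thiopental 75 mg/kg ip; endothelium-denuded thoracic aorta rings (~4 mm) in Krebs–Henseleit, 37 °C, pH 7.4, O2/CO2 19:1. Cumulative phenylephrine curves (3·10^-9–3·10^-6 M) before and after 20 min with one of 3–4 antagonist concentrations per ring; 60 min recovery between curves.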

SMILES | pKb
CCOc1ccccc1N1CCN(CC(O)CN2C(=O)N(C)C(=O)C2(c2ccccc2)c2ccccc2)CC1 (stereo not given) | 7.022
COC(=O)C(C)N1C(=O)N(CC(O)CN2CCN(c3ccccc3OC)CC2)C(c2ccccc2)(c2ccccc2)C1=O (stereo not given) | 7.084
